Source: ChEMBL document CHEMBL1914423, “New imidazo[2,1-b]thiazole derivatives: synthesis, in vitro anticancer evaluation, and in silico studies” (Eur J Med Chem, 2011)

Tests used:
[1] = Antiproliferative activity against human A375P cells after 48 hrs by MTT assay; type: functional, cell-based
Outline: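 A375P cells in DMEM with 10% FBS at 37 °C, 5% CO2. Seeded at 5×10³ cells/well, held 24 h, then treated with 12-point 3-fold serial dilutions for 48 h. Viability by MTT reduction. IC50 values are means of triplicate experiments.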

CCRF-CEM = test: Anticancer activity against human CCRF-CEM cells assessed as cell growth at 10^-5 M after 48 hrs by SRB assay; type: functional; settings: read-out: Activity
Outline: (§1)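 NCI-60 single-dose screen at one concentration. Cells grown in RPMI 1640 with 5% FBS and 2 mM L-glutamine, plated at 5000–40,000 cells/well, and pre-incubated 24 h at 37 °C in 5% CO2 before DMSO-dissolved drug was added. Cells fixed with TCA, SRB-stained, absorbance read at 515 nm. Percent growth calculated against time-zero and untreated control plates.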

HL-60(TB) = test: Anticancer activity against human HL-60(TB) cells assessed as cell growth at 10^-5 M after 48 hrs by SRB assay; type: functional; settings: HL-60, 48 h, read-out: Activity
Outline: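 NCI-60 single-dose screen. Cells in RPMI 1640 with 5% FBS and 2 mM L-glutamine were plated at 5000–40,000 cells/well and preincubated 24 h at 37 °C before one compound concentration. Time-zero plates were TCA-fixed at drug addition. For suspension cells, settled cells were fixed with cold TCA, then SRB-stained and read at 515 nm. Percent growth was calculated from time-zero, control and treated absorbances.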

K562 = test: Anticancer activity against human K562 cells assessed as cell growth at 10^-5 M after 48 hrs by SRB assay; type: functional; settings: K562, 48 h, read-out: Activity; outline: as §1
SR = test: Anticancer activity against human SR cells assessed as cell growth at 10^-5 M after 48 hrs by SRB assay; type: functional; settings: read-out: Activity
Outline: (§2)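 NCI-60 single-dose screen: cells in RPMI 1640 with 5% FBS and 2 mM L-glutamine, plated at 5000–40,000 cells/well by doubling time, and preincubated 24 h at 37 °C. Compound given at one concentration from DMSO stock. Cells TCA-fixed and SRB-stained, absorbance at 515 nm. Percent growth relative to time-zero and untreated controls; inhibition % = 100 − growth %.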

A549 = test: Anticancer activity against human A549 cells assessed as cell growth at 10^-5 M after 48 hrs by SRB assay; type: functional; settings: A549, 48 h, read-out: Activity; outline: as §1
EKVX = test: Anticancer activity against human EKVX cells assessed as cell growth at 10^-5 M after 48 hrs by SRB assay; type: functional; settings: read-out: Activity; outline: as §1
HOP-62 = test: Anticancer activity against human HOP62 cells assessed as cell growth at 10^-5 M after 48 hrs by SRB assay; type: functional; settings: HOP-62, 48 h, read-out: Activity; outline: as §1
NCI-H460 = test: Anticancer activity against human NCI-H460 cells assessed as cell growth at 10^-5 M after 48 hrs by SRB assay; type: functional; settings: NCI-H460, 48 h, read-out: Activity
COLO 205 = test: Anticancer activity against human COLO205 cells assessed as cell growth at 10^-5 M after 48 hrs by SRB assay; type: functional; settings: COLO 205, 48 h, read-out: Activity; outline: as §1
HT-29 = test: Anticancer activity against human HT-29 cells assessed as cell growth at 10^-5 M after 48 hrs by SRB assay; type: functional; settings: HT-29, 48 h, read-out: Activity; outline: as §1
SF-295 = test: Anticancer activity against human SF295 cells assessed as cell growth at 10^-5 M after 48 hrs by SRB assay; type: functional; settings: SF-295, 48 h, read-out: Activity
SNB-75 = test: Anticancer activity against human SNB75 cells assessed as cell growth at 10^-5 M after 48 hrs by SRB assay; type: functional; settings: SNB-75, 48 h, read-out: Activity; outline: as §2
LOX IMVI = test: Anticancer activity against human LOXIMVI cells assessed as cell growth at 10^-5 M after 48 hrs by SRB assay; type: functional; settings: read-out: Activity; outline: as §1
Malme-3M = test: Anticancer activity against human MALME-3M cells assessed as cell growth at 10^-5 M after 48 hrs by SRB assay; type: functional; settings: read-out: Activity; outline: as §1
M14 = test: Anticancer activity against human M14 cells assessed as cell growth at 10^-5 M after 48 hrs by SRB assay; type: functional; settings: M14, 48 h, read-out: Activity; outline: as §1
SK-MEL-5 = test: Anticancer activity against human SK-MEL-5 cells assessed as cell growth at 10^-5 M after 48 hrs by SRB assay; type: functional; settings: SK-MEL-5, 48 h, read-out: Activity
IGROV-1 = test: Anticancer activity against human IGROV1 cells assessed as cell growth at 10^-5 M after 48 hrs by SRB assay; type: functional; settings: IGROV-1, 48 h, read-out: Activity; outline: as §1
OVCAR-4 = test: Anticancer activity against human OVCAR4 cells assessed as cell growth at 10^-5 M after 48 hrs by SRB assay; type: functional; settings: OVCAR-4, 48 h, read-out: Activity
NCI/ADR-RES = test: Anticancer activity against human NCI/ADR-RES cells assessed as cell growth at 10^-5 M after 48 hrs by SRB assay; type: functional; settings: read-out: Activity
SK-OV-3 = test: Anticancer activity against human SKOV3 cells assessed as cell growth at 10^-5 M after 48 hrs by SRB assay; type: functional; settings: SK-OV-3, 48 h, read-out: Activity
786-0 = test: Anticancer activity against human 786-0 cells assessed as cell growth at 10^-5 M after 48 hrs by SRB assay; type: functional; settings: 786-0, 48 h, read-out: Activity; outline: as §1
ACHN = test: Anticancer activity against human ACHN cells assessed as cell growth at 10^-5 M after 48 hrs by SRB assay; type: functional; settings: read-out: Activity; outline: as §1
DU-145 = test: Anticancer activity against human DU145 cells assessed as cell growth at 10^-5 M after 48 hrs by SRB assay; type: functional; settings: DU-145, 48 h, read-out: Activity; outline: as §1
MCF7 = test: Anticancer activity against human MCF7 cells assessed as cell growth at 10^-5 M after 48 hrs by SRB assay; type: functional; settings: MCF7, 48 h, read-out: Activity; outline: as §1
MDA-MB-231 = test: Anticancer activity against human MDA-MB-231 cells assessed as cell growth at 10^-5 M after 48 hrs by SRB assay; type: functional; settings: MDA-MB-231, 48 h, read-out: Activity; outline: as §1
T47D = test: Anticancer activity against human T47D cells assessed as cell growth at 10^-5 M after 48 hrs by SRB assay; type: functional; settings: read-out: Activity; outline: as §2
MDA-MB-468 = test: Anticancer activity against human MDA-MB-468 cells assessed as cell growth at 10^-5 M after 48 hrs by SRB assay; type: functional; settings: MDA-MB-468, 48 h, read-out: Activity

SMILES | IC50 [1] | growth at 10 µM (CCRF-CEM) | growth at 10 µM (HL-60(TB)) | growth at 10 µM (K562) | growth at 10 µM (SR) | growth at 10 µM (A549) | growth at 10 µM (EKVX) | growth at 10 µM (HOP-62) | growth at 10 µM (NCI-H460) | growth at 10 µM (COLO 205) | growth at 10 µM (HT-29) | growth at 10 µM (SF-295) | growth at 10 µM (SNB-75) | growth at 10 µM (LOX IMVI) | growth at 10 µM (Malme-3M) | growth at 10 µM (M14) | growth at 10 µM (SK-MEL-5) | growth at 10 µM (IGROV-1) | growth at 10 µM (OVCAR-4) | growth at 10 µM (NCI/ADR-RES) | other results
COc1cccc(-c2nc3sccn3c2-c2ccnc(NCCNC(=O)c3cccc(C(F)(F)F)c3)n2)c1 | 4.8 µM | 39.3% | 83.6% | 48.1% | 63.2% | 56% | 76.2% | 99.5% | 74.3% | 46.1% | 49.8% | 54.2% | 85.3% | 54.7% | 50.8% | 46.5% | 48.4% | 53.4% | 89% | 38.4% | growth at 10 µM (SK-OV-3): 81.1%; growth at 10 µM (786-0): 76%; growth at 10 µM (ACHN): 49.5%; growth at 10 µM (DU-145): 67.7%; growth at 10 µM (MCF7): 78.8%; growth at 10 µM (MDA-MB-231): 77.6%; growth at 10 µM (T47D): 46.7%; growth at 10 µM (MDA-MB-468): 71.1%
COc1cccc(-c2nc3sccn3c2-c2ccnc(NCCNC(=O)c3cc(C(F)(F)F)cc(C(F)(F)F)c3)n2)c1 | > 10 µM | 69.9% | 131% | 83.5% | 78.1% | 81.2% | 84.4% | 109% | 92.2% | 93.4% | 69.8% | 94.5% | 75.8% | 92.5% | 94.1% | 79.3% | 75% | 81.5% | 103% | 72.7% | growth at 10 µM (SK-OV-3): 97%; growth at 10 µM (786-0): 75.9%; growth at 10 µM (ACHN): 88.2%; growth at 10 µM (DU-145): 94.4%; growth at 10 µM (MCF7): 72.5%; growth at 10 µM (MDA-MB-231): 82.9%; growth at 10 µM (T47D): 77%; growth at 10 µM (MDA-MB-468): 95.6%
COc1cccc(-c2nc3sccn3c2-c2ccnc(NCCNC(=O)c3ccc(N4CCOCC4)c(C(F)(F)F)c3)n2)c1 | > 10 µM | 54.6% | 85.2% | 32.6% | 76.7% | 76.2% | 74.1% | 99.4% | 77.7% | 69% | 50% | 69.2% | 82.5% | 73.5% | 78.4% | 62.1% | 57.2% | 68.6% | 102% | 69.6% | growth at 10 µM (SK-OV-3): 82.8%; growth at 10 µM (786-0): 71.5%; growth at 10 µM (ACHN): 70.6%; growth at 10 µM (DU-145): 111%; growth at 10 µM (MCF7): 90.9%; growth at 10 µM (MDA-MB-231): 94.2%; growth at 10 µM (T47D): 67%; growth at 10 µM (MDA-MB-468): 90.5%
COc1cccc(-c2nc3sccn3c2-c2ccnc(NCCNC(=O)c3cc(N4CCOCC4)cc(C(F)(F)F)c3)n2)c1 | > 10 µM | 49.4% | 113% | 90.1% | 80.7% | 82.2% | 84.8% | 112% | 95.6% | 73.3% | 58.5% | 83.7% | 72.2% | 79.2% | 80.8% | 65.3% | 66.2% | 67.5% | 107% | 76.5% | growth at 10 µM (SK-OV-3): 99.4%; growth at 10 µM (786-0): 74.4%; growth at 10 µM (ACHN): 80.1%; growth at 10 µM (DU-145): 94.6%; growth at 10 µM (MCF7): 84.9%; growth at 10 µM (MDA-MB-231): 80.4%; growth at 10 µM (T47D): 86.3%; growth at 10 µM (MDA-MB-468): 98.1%
O=C(NCCNc1nccc(-c2c(-c3cccc(O)c3)nc3sccn23)n1)c1ccccc1 | 0.5 µM | 47.3% | 93.3% | 62.8% | 68% | 56.3% | 94.2% | 119% | 42.4% | 48.5% | 65.4% | 67.4% | 54.4% | 23.2% | 9.31% | 15.3% | 40.2% | 57.4% | 98% | 99.7% | growth at 10 µM (SK-OV-3): 65.1%; growth at 10 µM (786-0): 66.5%; growth at 10 µM (ACHN): 60.5%; growth at 10 µM (DU-145): 90.5%; growth at 10 µM (MCF7): 38.1%; growth at 10 µM (MDA-MB-231): 80%; growth at 10 µM (T47D): 58.6%; growth at 10 µM (MDA-MB-468): 54.7%
O=C(NCCNc1nccc(-c2c(-c3cccc(O)c3)nc3sccn23)n1)c1ccccc1O | 3.2 µM | 18.9% | 59.8% | 40.5% | 63.2% | 43.3% | 66.8% | 114% | 57% | 66.5% | 49.2% | 46.4% | 40.6% | 33.5% | 14.6% | 16.7% | 22.7% | 31.6% | 96.2% | 73.6% | growth at 10 µM (SK-OV-3): 60.5%; growth at 10 µM (786-0): 64.6%; growth at 10 µM (ACHN): 46.1%; growth at 10 µM (DU-145): 67.2%; growth at 10 µM (MCF7): 37%; growth at 10 µM (MDA-MB-231): 48.4%; growth at 10 µM (T47D): 61.8%; growth at 10 µM (MDA-MB-468): 52%
O=C(NCCNc1nccc(-c2c(-c3cccc(O)c3)nc3sccn23)n1)c1cccc(C(F)(F)F)c1 | 2.1 µM | 37.5% | 95.5% | 56.2% | 97% | 71.3% | 91.6% | 114% | 85.7% | 71.1% | 81.1% | 69.6% | 73.8% | 53.4% | 0.75% | 17.5% | 52.6% | 62.1% | 117% | 98.3% | growth at 10 µM (SK-OV-3): 84.2%; growth at 10 µM (786-0): 89.3%; growth at 10 µM (ACHN): 66%; growth at 10 µM (DU-145): 91.4%; growth at 10 µM (MCF7): 75.3%; growth at 10 µM (MDA-MB-231): 76.2%; growth at 10 µM (T47D): 69.5%; growth at 10 µM (MDA-MB-468): 70.5%
